This is an account of results in ChEMBL document CHEMBL1140978, “Synthesis and preliminary antibacterial evaluation of simplified thiomarinol analogs” (2009).

Format in all cases: functional
In experiment [1] the test system is Staphylococcus aureus. Put plainly: Antimicrobial activity against Staphylococcus aureus ATCC 25923 at 0.00686 uM after 17 hrs by disk diffusion assay. The conditions noted are these: ATCC 25923, 17 h, read-out: IZ. Summed up: (§1)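 Disk diffusion per CLSI M2-A8. S. aureus grown on trypticase soy agar; five fresh colonies into trypticase soy broth, ~5 h standing at 35 °C, adjusted to A625 0.1 (0.5 McFarland), swabbed onto Mueller–Hinton agar. Compounds in 25% methanol/water, 15 µl loaded on 6 mm paper disks; plates ~17 h at 35 °C; inhibition zones recorded, duplicate plates per strain.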
Background: In agar diffusion tests the substance spreads into inoculated agar from a disc or well.

Experiment [2] relates to Staphylococcus aureus. Put plainly: Antimicrobial activity against Staphylococcus aureus ATCC 6538 at 0.00686 uM after 17 hrs by disk diffusion assay. The conditions noted are these: ATCC 6538, 17 h, read-out: IZ. In a few lines: as §1
For experiment [3], the system named is Staphylococcus aureus. Put plainly: Antimicrobial activity against Staphylococcus aureus ATCC 6538 at 0.0172 uM after 17 hrs by disk diffusion assay. The conditions noted are these: for zone of inhibition at 0.0172 µM: ATCC 6538, 17 h, read-out: IZ. In a few lines: as §1
Experiment [4] has as its system Staphylococcus aureus. Description: Antimicrobial activity against Staphylococcus aureus ATCC 25923 at 0.0172 uM after 17 hrs by disk diffusion assay. The conditions noted are these: for zone of inhibition at 0.0172 µM: ATCC 25923, 17 h, read-out: IZ. In a few lines: as §1
The test system of experiment [5] is Staphylococcus aureus. Put plainly: Antimicrobial activity against Staphylococcus aureus ATCC 25923 at 0.0602 uM after 17 hrs by disk diffusion assay. The conditions noted are these: ATCC 25923, 17 h, read-out: IZ. In a few lines:
as §1

Experiment [6] deals with Staphylococcus aureus. Put plainly: Antimicrobial activity against Staphylococcus aureus ATCC 6538 at 0.0602 uM after 17 hrs by disk diffusion assay. The conditions noted are these: ATCC 6538, 17 h, read-out: IZ. In a few lines: as §1
For experiment [7], the system named is Staphylococcus aureus. Put plainly: Antimicrobial activity against Staphylococcus aureus ATCC 6538 at 0.0344 uM after 17 hrs by disk diffusion assay. The conditions noted are these: ATCC 6538, 17 h, read-out: IZ. In a few lines:
as §1

The subject of experiment [8] is Staphylococcus aureus. Put plainly: Antimicrobial activity against Staphylococcus aureus ATCC 25923 at 0.019 uM after 17 hrs by disk diffusion assay. The conditions noted are these: ATCC 25923, 17 h, read-out: IZ. Summed up: as §1
For experiment [9], the system named is Staphylococcus aureus. Description: Antimicrobial activity against Staphylococcus aureus ATCC 6538 at 0.019 uM after 17 hrs by disk diffusion assay. The conditions noted are these: ATCC 6538, 17 h, read-out: IZ. Summed up:
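Disk diffusion on Mueller–Hinton agar (broth 2.1% w/v, agar 1.7%), following CLSI M2-A8. Inoculum from five fresh trypticase soy agar colonies grown about 5 h standing at 35 °C in trypticase soy broth, then adjusted to A625 0.1 (0.5 McFarland) and swabbed onto plates. Compounds in 25% methanol/water, 15 µl loaded on 6 mm paper disks. Plates incubated about 17 h at 35 °C, inhibition zones recorded, duplicate plates.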

Molecules are shown by their SMILES. Where a name gives a salt, the structure may show the parent alone. Active and inactive are the calls of the source. The calls are words filed in the database; no cut-off is given here.

Regarding `CN[C@@H]1[C@H](O[C@H]2[C@H](O[C@H]3[C@H](O)[C@@H](O)[C@H](N=C(N)N)[C@@H](O)[C@@H]3N=C(N)N)O[C@@H](C)[C@]2(O)C=O)O[C@@H](CO)[C@H](O)[C@H]1O` [STREPTOMYCIN SULFATE], the zone of inhibition at 0.00686 µM in [1] came out at 14 mm; in experiment [2] it was 16 mm.

As for `C/C(=C\C(=O)OCCCCCCCC(=O)N[C@H]1CCCNC1=O)[C@@H](O)[C@@H]1OC[C@H](C/C=C/[C@@H](C)[C@H](C)O)[C@@H](O)[C@H]1O` [THIOMARINOL H], the figures for the zone of inhibition at 0.0172 µM in experiment [3] and in experiment [4] were 16 mm and 10 mm, respectively.

`COC(=O)/C=C(\C)[C@@H](O)[C@@H]1OC[C@H](C/C=C/[C@@H](C)[C@H](C)O)[C@@H](O)[C@H]1O`: the zone of inhibition at 0.0172 µM came out at 16 mm in experiment [3] and 13 mm in experiment [4].

Consider `CCOC(=O)/C=C(\C)[C@@H](O)[C@@H]1OCC[C@@H](O)[C@H]1O`, for which the result in experiment [3] and in experiment [4] was inactive.

Regarding `C/C(=C\C(=O)OC(C)C)[C@@H](O)[C@@H]1OC[C@H](C/C=C/[C@@H](C)[C@H](C)O)[C@@H](O)[C@H]1O`, the figures for the zone of inhibition at 0.0172 µM in [3] and in experiment [4] were 22 mm and 21 mm, respectively.

With `CCOC(=O)/C=C(\C)[C@@H](O)[C@@H]1OC[C@H](C/C=C/[C@@H](C)[C@H](C)O)[C@@H](O)[C@H]1O`, the zone of inhibition at 0.0172 µM in [3] was 22 mm; in experiment [4], 21 mm.

In the case of `CCCCCC[C@H]1CO[C@@H]([C@H](O)/C(C)=C/C(=O)OCC)[C@H](O)[C@@H]1O`, the outcome in experiment [3] and in [4] was inactive.

As for `CN(C)[C@@H]1C(O)=C(C(N)=O)C(=O)[C@@]2(O)C(O)=C3C(=O)c4c(O)cccc4[C@@](C)(O)[C@H]3C[C@@H]12` [TETRACYCLINE HYDROCHLORIDE], the zone of inhibition at 0.0602 µM in experiment [5] was 29 mm; in experiment [6], 28 mm.

For the compound `CCCCNC(=O)/C=C(\C)[C@@H](O)[C@@H]1OC[C@H](C/C=C/[C@@H](C)[C@H](C)O)[C@@H](O)[C@H]1O`, the zone of inhibition at 0.0344 µM in experiment [7] was found to be 14 mm.

As for `CCN(CC)C(=O)/C=C(\C)[C@@H](O)[C@@H]1OC[C@H](C/C=C/[C@@H](C)[C@H](C)O)[C@@H](O)[C@H]1O`, in [7], the zone of inhibition at 0.0344 µM amounted to 15 mm.

Consider `CC1(C)S[C@@H]2[C@H](NC(=O)Cc3ccccc3)C(=O)N2[C@H]1C(=O)O` [PENICILLIN G SODIUM], for which the results for the zone of inhibition at 0.019 µM in experiment [8] and in [9] were 32 mm and 40 mm, respectively.

As to `C/C(=C\C(=O)OCCCCCCCCC(=O)O)C[C@@H]1OC[C@H](C[C@H]2O[C@@H]2[C@@H](C)[C@H](C)O)[C@@H](O)[C@H]1O` [PSEUDOMONIC ACID A CALCIUM SALT], the zone of inhibition at 0.0172 µM was 32 mm in [3] and 26 mm in [4].

Take `C/C(=C1/CCOC1=O)[C@@H](O)[C@@H]1OCC[C@@H](O)[C@H]1O`: the outcome in experiment [3] and in [4] was inactive.

With `C/C(=C1\CCOC1=O)[C@@H](O)[C@@H]1OCC[C@@H](O)[C@H]1O`, the result in experiment [3] and in experiment [4] was inactive.

Turning to `C/C(=C\C(=O)O)[C@@H](O)[C@@H]1OC[C@H](C/C=C/[C@@H](C)[C@H](C)O)[C@@H](O)[C@H]1O`, the outcome in experiment [3] and in [4] was inactive.
